ChEMBL document CHEMBL3108741 (J Med Chem, 2014)
Active and inactive are the calls of the source.

Assays:
Mus musculus [1] = test: Anesthetic effect in mouse assessed as recovery of righting reflex at 1 to 8 mg/kg, iv; type: functional; settings: dose mg/kg 1-8
Method in brief: (§1)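 Mice, tail vein injection; compound in 22.5% aqueous 2-(hydroxypropyl)-β-cyclodextrin, lower doses by serial dilution of the 8 mg/kg stock with 0.9% saline. Anesthesia scored as loss of righting reflex; duration of LRR recorded at each dose.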

Mus musculus [2] = test: Anesthetic effect in mouse assessed as recovery of righting reflex at 8 to 16 mg/kg, iv; type: functional; settings: dose mg/kg 8-16
Method in brief: (§2)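 Mice were given intravenous tail-vein injections at 8 and 16 mg/kg. The compound was in 22.5% aqueous 2-(hydroxypropyl)-β-cyclodextrin. Anesthesia was defined as loss of righting reflex, and onset, duration and recovery of the reflex were followed.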

Mus musculus [3] = test: Anesthetic effect in mouse assessed as onset of loss of righting reflex at 1 to 8 mg/kg, iv; type: functional; settings: dose mg/kg 1-8
Method in brief: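 Tail-vein injection in mice, with anesthesia read as loss of righting reflex (LRR): duration, onset and recovery scored. Compounds were dissolved in 22.5% aqueous 2-(hydroxypropyl)-β-cyclodextrin. Lower doses came from serial dilution of the 8 mg/kg solution with 0.9% saline. Doses tested were 1, 2, 4 and 8 mg/kg.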

Mus musculus [4] = test: Anesthetic effect in mouse assessed as onset of loss of righting reflex at 8 to 16 mg/kg, iv; type: functional; settings: dose mg/kg 8-16; method in brief: as §2
Mus musculus [5] = test: Anesthetic effect in mouse assessed as duration of loss of righting reflex at 16 mg/kg, iv; type: functional; method in brief: as §1
Xenopus laevis [6] = test: Anesthetic effect on prelimb-bud stage Xenopus laevis tadpole assessed as loss of swimming reflex after 3 hrs; type: functional, organism-based
Xenopus laevis [7] = test: Anesthetic effect on prelimb-bud stage Xenopus laevis tadpole assessed as loss of righting reflex after 3 hrs; type: functional, organism-based
Rattus norvegicus [8] = species on record: Rattus norvegicus; test: Positive allosteric modulation of rat alpha1beta2gamma2L GABAA receptor expressed in Xenopus laevis oocytes assessed as potentiation of GABA-induced chloride current elicitation by two-electrode voltage clamp technique relative to control; type: cell-based
Rattus norvegicus [9] = species on record: Rattus norvegicus; test: […] of rat alpha1beta2gamma2L GABAA receptor expressed in Xenopus laevis oocytes assessed as chloride current elicitation at 10 uM by two-electrode voltage clamp technique relative to GABA; type: cell-based
Method in brief: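 Rat α1β2γ2L GABAA receptors expressed in Xenopus oocytes, at least four oocytes. Direct current gated by 10 μM compound without GABA, expressed as the ratio of compound-only current to current evoked by 2 μM GABA; mean ± SEM.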

Rattus norvegicus [10] = species on record: Rattus norvegicus; test: Positive allosteric modulation of rat alpha1beta2gamma2L GABAA receptor expressed in Xenopus laevis oocytes assessed as potentiation of GABA-induced chloride current elicitation at 10 uM by two-electrode voltage clamp technique relative to control; type: cell-based
Rattus norvegicus [11] = species on record: Rattus norvegicus; test: Positive allosteric modulation of rat alpha1beta2gamma2L GABAA receptor expressed in Xenopus laevis oocytes assessed as potentiation of GABA-induced chloride current elicitation at 1 uM by two-electrode voltage clamp technique relative to control; type: cell-based
Rattus norvegicus [12] = species on record: Rattus norvegicus; test: Positive allosteric modulation of rat alpha1beta2gamma2L GABAA receptor expressed in Xenopus laevis oocytes assessed as potentiation of GABA-induced chloride current elicitation at 0.1 uM by two-electrode voltage clamp technique relative to control; type: cell-based
[13] = Displacement of [35S]TBPS from rat picrotoxin binding site of GABAA receptor after 2 hrs by scintillation counting analysis
Method in brief: (§3)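 [35S]TBPS binding inhibition; duplicate experiments each run in triplicate, mean ± SEM. Highest concentration tested 30 μM; IC50 from fitted binding curve, with maximal displacement noted where inhibition was partial.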

[14] = Lipophilicity, log P of the compound; type: physicochemical; settings: octanol/water
Xenopus laevis [15] = test: Anesthetic effect on prelimb-bud stage Xenopus laevis tadpole assessed as loss of swimming reflex at 10 uM after 3 hrs; type: functional, organism-based
Xenopus laevis [16] = test: Anesthetic effect on prelimb-bud stage Xenopus laevis tadpole assessed as loss of righting reflex at 10 uM after 3 hrs; type: functional, organism-based
Rattus norvegicus [17] = species on record: Rattus norvegicus; test: Displacement of [35S]TBPS from rat picrotoxin binding site of GABAA receptor at 30 uM after 2 hrs by scintillation counting analysis; method in brief: as §3
HEK293 [18] = test: Positive allosteric modulation of wild type rat alpha1beta2gamma2L GABAA receptor expressed in HEK293 cells assessed as longest-lived intracluster closed time at 20 uM by […] relative to control; type: cell-based
HEK293 [19] = test: Positive allosteric modulation of wild type rat alpha1beta2gamma2L GABAA receptor expressed in HEK293 cells assessed as longest-lived intracluster open time at 20 uM by […] relative to control; type: cell-based
HEK293 [20] = test: Positive allosteric modulation of wild type rat alpha1beta2gamma2L GABAA receptor expressed in HEK293 cells assessed as OT long at 20 uM by […]; type: cell-based
Method in brief: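 Single-channel recording of rat wild-type α1β2γ2L GABAA receptors. Receptors were activated by 50 μM GABA with or without 20 μM compound, in 4-7 patches. Intracluster open-time histograms were fitted to sums of two or three exponentials, and the long open-time component was taken from the fit.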

| Compound | Time (Mus musculus [1]) [min] | Time (Mus musculus [2]) [min] | Time (Mus musculus [3]) [s] | Time (Mus musculus [4]) [s] | Time (Mus musculus [5]) [min] | EC50 (Xenopus laevis [6]) [µM] | EC50 (Xenopus laevis [7]) [µM] | Activity (Rattus norvegicus [8]) | Ratio (Rattus norvegicus [9]) | Ratio (Rattus norvegicus [10]) | Ratio (Rattus norvegicus [11]) | Ratio (Rattus norvegicus [12]) | IC50 [13] [µM] | logP [14] | Activity (Xenopus laevis [15]) | Activity (Xenopus laevis [16]) | inhibition (Rattus norvegicus [17]) [%] | Ratio (HEK293 [18]) | Ratio (HEK293 [19]) | TIME (HEK293 [20]) [ms] |
| --- | --- | --- | --- | --- | --- | --- | --- | --- | --- | --- | --- | --- | --- | --- | --- | --- | --- | --- | --- | --- |
| CC(=O)[C@H]1CC[C@H]2[C@@H]3CC[C@H]4C[C@H](O)CC[C@]4(C)[C@H]3C(=O)C[C@]12C [ALFAXALONE] | 1 | 1 | <30 | <30 | 4 | – | – | – | – | – | – | – | – | – | – | – | – | – | – | – |
| CO[C@H]1C[C@@]2(C)[C@@H](CC[C@H]3[C@@H]4CC(=O)C[C@@]4(C)CC[C@@H]32)C[C@@H]1O | – | – | – | – | – | 9.29 | 3.15 | Dose-dependent effect | 0.01 | 4.48 | 1.23 | 0.92 | 1.27 | – | – | – | – | – | – | – |
| CC(=O)[C@H]1CC[C@H]2[C@@H]3CC[C@H]4C[C@H](O)CC[C@]4(C)[C@H]3CC[C@]12C [BREXANOLONE] | – | – | – | – | – | – | – | Dose-dependent effect | 0.37 | 9.65 | 3.89 | 1.26 | 0.074 | 4.46 | – | – | – | – | – | – |
| CO[C@H]1[C@H](O)CC[C@]2(C)[C@H]3CC[C@]4(C)C(=O)CC[C@H]4[C@@H]3CC[C@@H]12 | – | – | – | – | – | – | – | Dose-dependent effect | 0.12 | 0.91 | 1.01 | 1.08 | > 30 | – | inactive | inactive | 45 | – | – | – |
| C[C@@]12CC[C@@H]3[C@@H]4CC[C@H](O)C[C@H]4CC[C@H]3[C@@H]1CC(=O)C2 | – | – | – | – | – | 5.48 | 1.16 | Dose-dependent effect | 0.02 | 10.5 | 2.43 | 0.97 | 0.238 | 3.24 | – | – | – | 0.11 | 0.2 | 9.8 |
| O=C1C[C@@H]2CC[C@H]3[C@@H](CC[C@@H]4C[C@@H](O)CC[C@H]43)[C@@H]2C1 | – | – | – | – | – | – | – | Dose-dependent effect | 0 | 1.65 | 0.76 | 0.8 | 2.02 | 2.77 | inactive | inactive | 88 | 0.27 | 0.49 | 11.5 |
| CO[C@H]1C[C@@]2(C)[C@@H](CC[C@@H]3[C@@H]2CC[C@]2(C)C(=O)CC[C@@H]32)C[C@@H]1O | – | – | – | – | – | > 10 | 5.09 | Dose-dependent effect | 0.08 | 3.39 | 1.04 | 0.84 | 2.19 | – | – | – | – | – | – | – |
| C[C@@]12CC[C@H](O)C[C@H]1CC[C@H]1[C@@H]3CC(=O)C[C@@H]3CC[C@@H]12 | – | – | – | – | – | – | 3.64 | Dose-dependent effect | 0.01 | 3.56 | 1.13 | 0.93 | 1.52 | – | inactive | – | – | 0.21 | 0.53 | 16.1 |
| CO[C@H]1[C@H]2CC[C@@H]3[C@H](CC[C@@]4(C)C(=O)CC[C@@H]34)[C@]2(C)CC[C@@H]1O | – | – | – | – | – | 2.94 | 0.59 | Dose-dependent effect | 0.05 | 12.2 | 3.67 | 1.21 | 0.198 | – | – | – | – | – | – | – |
| C[C@]12CC[C@H]3[C@@H](CC[C@H]4C[C@H](O)CC[C@@]43C)[C@@H]1CC(=O)C2 | – | – | – | – | – | 7.54 | 3.6 | Dose-dependent effect | -0.02 | 9.98 | 1.38 | 1.01 | 0.895 | – | – | – | – | – | – | – |
| CO[C@H]1[C@H](O)CC[C@]2(C)[C@H]3CC[C@]4(C)CC(=O)C[C@H]4[C@@H]3CC[C@@H]12 | – | – | – | – | – | 13.5 | 3.15 | Dose-dependent effect | 0.02 | 0.69 | 0.72 | 0.88 | 6.68 | – | – | – | 65 | – | – | – |
| CO[C@@H]1C[C@]2(C)[C@H](CC[C@@H]3[C@@H]2CC[C@@]2(C)C(=O)CC[C@@H]32)C[C@H]1O | – | – | – | – | – | > 10 | 2.39 | Dose-dependent effect | -0.01 | 1.53 | 0.93 | 0.93 | 6.49 | – | – | – | – | – | – | – |
| CO[C@@H]1C[C@]2(C)[C@H](CC[C@H]3[C@@H]4CC(=O)C[C@]4(C)CC[C@@H]32)C[C@H]1O | – | – | – | – | – | 10.3 | 2.91 | Dose-dependent effect | 0.01 | 2.95 | 1.03 | 0.91 | 3.03 | – | – | – | – | – | – | – |
